Test results: article PMC8178754 (The Journal of Cell Biology, 2021)

Assays:
[1] = tested on: ctf3-2A ulp2–SIM-3A double mutant cells; assay: Spot assay, growth of mutant strains under chemical stress; format: cell-based, yeast; conditions: 10-fold serial dilutions, 30°C, 2 or 3 d
Method in brief: (§1)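 Strains were built by lithium acetate integration of PCR products and verified by sequencing or PCR. Cells were grown in YPD to OD600 ~1 and diluted to OD600 0.2. 10-fold serial dilutions in sterile water, 5 µl each, were spotted on YPD or YPD with hydroxyurea at indicated concentrations. Plates were incubated 2 or 3 d at 30°C, then imaged.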

[2] = tested on: cells lacking both Ulp2–kinetochore interactions (KIM-Ctf3 and SIM-SUMO); assay: Growth under chemical stress, cells lacking both Ulp2–kinetochore interactions; format: cell-based, yeast; conditions: KIM-Ctf3 and SIM-SUMO interactions both absent
Method in brief: as §1

ctf3-2A cells = assay: Spot assay, growth of mutant strains under chemical stress; format: cell-based, yeast; conditions: 10-fold serial dilutions, 30°C, 2 or 3 d; effects modest
Method in brief: as §1

[3] = tested on: ulp2–KIM-3A and ctf3-2A cells; assay: as above; format: cell-based, yeast; conditions: YPD + hydroxyurea; 10-fold dilution series
Method in brief: as §1

[4] = tested on: Ctf3-2A (Ctf3–R594A,K596A); assay: GST pulldown with Ctf3-2A; format: binding, yeast; conditions: Fig. S2 A, 20 mM Tris, pH 8.5, 150 mM NaCl
Ctf3 = assay: GST-Ulp2-KIM pulldown from yeast cell extracts, Ctf3; format: binding; conditions: immobilized GST-Ulp2-KIM as bait; anti–Protein A blot
[5] = target: T1, Ctf3 complex (Ctf3, Mcm16, Mcm22) (yeast, UniProt Q12748;Q12262;P47167); assay: fluorescence polarisation
T1 sequence (Q12748 whole entry, chain 1 of 3): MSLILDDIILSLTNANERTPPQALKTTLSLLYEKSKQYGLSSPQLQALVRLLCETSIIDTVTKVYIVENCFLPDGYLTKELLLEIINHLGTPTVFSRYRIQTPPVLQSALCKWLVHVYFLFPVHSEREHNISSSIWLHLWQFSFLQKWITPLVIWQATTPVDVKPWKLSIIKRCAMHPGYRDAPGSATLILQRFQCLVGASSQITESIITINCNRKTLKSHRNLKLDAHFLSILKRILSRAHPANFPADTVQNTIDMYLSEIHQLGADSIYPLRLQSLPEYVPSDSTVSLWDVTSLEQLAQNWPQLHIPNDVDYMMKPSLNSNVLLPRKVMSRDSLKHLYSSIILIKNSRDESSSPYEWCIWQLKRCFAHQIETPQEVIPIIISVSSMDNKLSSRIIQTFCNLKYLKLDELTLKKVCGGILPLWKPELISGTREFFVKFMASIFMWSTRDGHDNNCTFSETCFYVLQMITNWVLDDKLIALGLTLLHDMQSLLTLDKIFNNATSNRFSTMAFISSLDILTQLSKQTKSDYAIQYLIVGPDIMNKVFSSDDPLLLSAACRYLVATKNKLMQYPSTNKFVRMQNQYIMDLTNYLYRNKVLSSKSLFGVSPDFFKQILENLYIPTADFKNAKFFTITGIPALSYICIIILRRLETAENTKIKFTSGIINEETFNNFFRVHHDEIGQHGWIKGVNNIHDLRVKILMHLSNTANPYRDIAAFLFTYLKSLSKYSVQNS
T1 sequence (Q12262 whole entry, chain 2 of 3): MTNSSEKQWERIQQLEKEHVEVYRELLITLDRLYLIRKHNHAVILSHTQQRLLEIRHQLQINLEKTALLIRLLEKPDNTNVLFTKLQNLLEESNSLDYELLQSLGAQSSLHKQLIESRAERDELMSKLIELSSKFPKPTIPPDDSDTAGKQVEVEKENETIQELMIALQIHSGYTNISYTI
T1 sequence (P47167 whole entry, chain 3 of 3): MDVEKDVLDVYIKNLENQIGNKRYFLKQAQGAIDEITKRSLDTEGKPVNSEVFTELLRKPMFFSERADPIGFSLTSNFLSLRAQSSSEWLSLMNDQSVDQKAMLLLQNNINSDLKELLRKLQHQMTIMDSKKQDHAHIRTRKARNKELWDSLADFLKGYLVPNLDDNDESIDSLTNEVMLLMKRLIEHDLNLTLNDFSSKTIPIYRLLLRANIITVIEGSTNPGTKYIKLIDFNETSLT

[6] = target: T1, Ctf3 complex (Ctf3, Mcm16, Mcm22); assay: pull-down

CCCCNC(=O)n1c(NC(=O)OC)nc2ccccc21 [benomyl]
sensitivity of ctf3-2A ulp2–SIM-3A double mutant cells [1]: pronounced | viability/sensitivity of cells lacking both Ulp2–kinetochore interactions [2]: Compromised viability | sensitivity of ctf3-2A cells (ctf3-2A cells): sensitizes cells to hydroxyurea and benomyl

NC(=O)NO [hydroxyurea]
sensitivity of ctf3-2A ulp2–SIM-3A double mutant cells [1]: pronounced | sensitivity of ulp2–KIM-3A and ctf3-2A cells [3]: elevated sensitivity | viability/sensitivity of cells lacking both Ulp2–kinetochore interactions [2]: much more sensitive | sensitivity of ctf3-2A cells (ctf3-2A cells): sensitizes cells to hydroxyurea

B1: GST-Ulp2-KIM: GST fusion of the Ulp2 kinetochore interaction motif (KIM) (protein)
chain: MSARKRKFNSLKPLDTLNSSRASSPRSSASLPPKRYNTFRKDPKIVDHLNNASTKDFLPVLSMNSESKRQIELSDNDVDNNDEGEGVNSGCSDQDFEPLQSSPLKRHSSLKSTSNGLLFQMSNNLGNGSPEPAVASTSPNGSIISTKLNLNGQFSCVDSKTLRIYRHKAPCIMTFVSDHNHPKFSLYFQQSVIYNSQVNLLDDVELIILDKKNSFMAIILKDLKKVKMILDVNNSSININTNILIWSTASSASNKKIKSIKRFLLMSYSSSIKVEILDHKEQILERLKHLIHPISSSSPSLNMERAINSTKNAFDSLRLKKTKLSTNDDESPQIHTHFLSNKPHGLQSLTKRTRIASLGKKEHSISVPKSNISPSDFYNTNGTETLQSHAVSQLRRSNRFKDVSDPANSNSNSEFDDATTEFETPELFKPSLCYKFNDGSSYTITNQDFKCLFNKDWVNDSILDFFTKFYIESSIEKSIIKREQVHLMSSFFYTKLISNPADYYSNVKKWVNNTDLFSKKYVVIPINISYHWFSCIITNLDAILDFHQNKDKNDAINSDEISINNPLVNILTFDSLRQTHSREIDPIKEFLISYALDKYSIQLDKTQIKMKTCPVPQQPNMSDCGVHVILNIRKFFENPVETIDVWKNSKIKSKHFTAKMINKYFDKNERNSARKNLRHTLKLLQLNYISYLKKENLYEEVMQMEEKKSTNINNNENYDDDDEEIQIIENIDQSSKDNNAQLTSEPPCSRSSSISTTEREPTELHNSVVRQPTGEIITDNEDPVRAASPETASVSPPIRHNILKSSSPFISESANETEQEEFTSPYFGRPSLKTRAKQFEGVSSPIKNDQALSSTHDIMMPSPKPKRIYPSKKIPQLSSHVQSLSTDSMERQSSPNNTNIVISDTEQDSRLGVNSESKNTSGIVNRDDSDVNLIGSSLPNVAEKNHDNTQESNGNNDSLGKILQNVDKELNEKLVDIDDVAFSSPTRGIPRTSATSKGSNAQLLSNYGDENNQSQDSVWDEGRDNPILLEDEDP
Ulp2–KIM interaction with Ctf3-2A in pulldown [4]: Ctf3-2A does not support the Ulp2–KIM interaction

B2: Ulp2: nuclear enzyme that removes SUMO chains from modified substrates; in pulldown represented by GST-Ulp2-KIM bait (protein, UniProt P40537 1-1034, looked up)
Ubiquitin-like-specific …: MSARKRKFNSLKPLDTLNSSRASSPRSSASLPPKRYNTFRKDPKIVDHLNNASTKDFLPVLSMNSESKRQIELSDNDVDNNDEGEGVNSGCSDQDFEPLQSSPLKRHSSLKSTSNGLLFQMSNNLGNGSPEPAVASTSPNGSIISTKLNLNGQFSCVDSKTLRIYRHKAPCIMTFVSDHNHPKFSLYFQQSVIYNSQVNLLDDVELIILDKKNSFMAIILKDLKKVKMILDVNNSSININTNILIWSTASSASNKKIKSIKRFLLMSYSSSIKVEILDHKEQILERLKHLIHPISSSSPSLNMERAINSTKNAFDSLRLKKTKLSTNDDESPQIHTHFLSNKPHGLQSLTKRTRIASLGKKEHSISVPKSNISPSDFYNTNGTETLQSHAVSQLRRSNRFKDVSDPANSNSNSEFDDATTEFETPELFKPSLCYKFNDGSSYTITNQDFKCLFNKDWVNDSILDFFTKFYIESSIEKSIIKREQVHLMSSFFYTKLISNPADYYSNVKKWVNNTDLFSKKYVVIPINISYHWFSCIITNLDAILDFHQNKDKNDAINSDEISINNPLVNILTFDSLRQTHSREIDPIKEFLISYALDKYSIQLDKTQIKMKTCPVPQQPNMSDCGVHVILNIRKFFENPVETIDVWKNSKIKSKHFTAKMINKYFDKNERNSARKNLRHTLKLLQLNYISYLKKENLYEEVMQMEEKKSTNINNNENYDDDDEEIQIIENIDQSSKDNNAQLTSEPPCSRSSSISTTEREPTELHNSVVRQPTGEIITDNEDPVRAASPETASVSPPIRHNILKSSSPFISESANETEQEEFTSPYFGRPSLKTRAKQFEGVSSPIKNDQALSSTHDIMMPSPKPKRIYPSKKIPQLSSHVQSLSTDSMERQSSPNNTNIVISDTEQDSRLGVNSESKNTSGIVNRDDSDVNLIGSSLPNVAEKNHDNTQESNGNNDSLGKILQNVDKELNEKLVDIDDVAFSSPTRGIPRTSATSKGSNAQLLSNYGDENNQSQDSVWDEGRDNPILLEDEDP
pulldown of Ctf3 from yeast cell extract (Ctf3): Ctf3, but not Ctf3-2A, binds Ulp2

DDSDVNLIGSS (FITC-AHA on the N-terminus (FITC-AHA-DDSDVNLIGSS)) [FITC-Ulp2-KIM peptide (Ulp2-927-937)]
Kd [5]: ~900 nM

DDSDVNLIGSS [GST-Ulp2-927-937]
binding result [6]: binds

ADSDVNLIGSS [GST-Ulp2-KIM 1DA-1 (Ulp2-D927A)]
binding result [6]: binds

DDSDVALIGSS [GST-Ulp2-927-937 N932A]
binding result [6]: binds
